Results as given in ChEMBL document CHEMBL4732018, “Design, synthesis, and biological evaluation of pyrazole-linked aloe emodin derivatives as potential anticancer agents” (RSC Med Chem, 2021).
Activity calls are given as the source filed them. The calls are words filed in the database; no cut-off is given here.

Key:
MDA-MB-231 [1] = test: Induction of cell cycle arrest in human MDA-MB-231 cells assessed as accumulation at G1/S phase at 10 uM measured after 24 hrs by PI staining based flow cytometry (reference value: 19.33 %); type: functional
MDA-MB-231 [2] = test: Induction of apoptosis in human MDA-MB-231 cells assessed as increase in caspase 3 activity at 5 to 20 uM pretreated for 48 hrs followed by DEVD-pNA substrate addition for 2 hrs by colorimetric analysis; type: functional, cell-based; settings: dose 5-20 µM, time 50.0 hrs
How it was run: (§1)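 Colorimetric caspase kit. MDA-MB-231 cells were cultured 24 h, then treated at 0, 5, 10 and 20 µM for 48 h. Lysates were mixed with reaction buffer containing 10 mM DTT. pNA substrate was added at 4 mM final (VDVAD for caspase-2, DEVD for caspase-3, VEID for caspase-6) and incubated 2 h at 37 °C. Absorbance read at 405 nm; triplicate, mean ± SD.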

MDA-MB-231 [3] = test: Induction of cell cycle arrest in human MDA-MB-231 cells assessed as accumulation at G0/G1 phase at 20 uM measured after 24 hrs by PI staining based flow cytometry (reference value: 76.36 %); type: functional
MDA-MB-231 [4] = test: Induction of cell cycle arrest in human MDA-MB-231 cells assessed as accumulation at G1/S phase at 5 uM measured after 24 hrs by PI staining based flow cytometry (reference value: 19.33 %); type: functional
MDA-MB-231 [5] = test: Induction of cell cycle arrest in human MDA-MB-231 cells assessed as accumulation at G2/M phase at 20 uM measured after 24 hrs by PI staining based flow cytometry (reference value: 4.31 %); type: functional
HepG2 = test: Anticancer activity against human HepG2 cells assessed as cell growth inhibition measured after 48 hrs by MTT assay; type: functional, cell-based; settings: HepG2, 48 h
How it was run: (§2)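 MTT test on ATCC lines grown in RPMI with 10% FBS and antibiotic/antimycotic at 37 °C in 5% CO₂. Cells were seeded at 4 x 10^3/well and treated for 48 h at 2.5, 5, 10 and 20 µM, from DMSO stocks diluted in medium. MTT (10 mg/mL stock) was then added for 3 h and absorbance read at 540 nm. IC50 derived; three independent experiments.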

MDA-MB-231 [6] = test: Induction of apoptosis in human MDA-MB-231 cells assessed as increase in caspase 9 activity at 5 to 20 uM pretreated for 48 hrs followed by LEHD-pNA substrate addition for 2 hrs by colorimetric analysis; type: functional, cell-based; settings: dose 5-20 µM, time 50.0 hrs
MDA-MB-231 [7] = test: Induction of apoptosis in human MDA-MB-231 cells assessed as early apoptotic cells at 5 uM measured after 24 hrs by Annexin V-FITC/PI staining based flow cytometric analysis (reference value: 6.73 %); type: functional
MDA-MB-231 [8] = test: Induction of apoptosis in human MDA-MB-231 cells assessed as late apoptotic cells at 5 uM measured after 24 hrs by Annexin V-FITC/PI staining based flow cytometric analysis; type: functional
MDA-MB-231 [9] = test: Induction of cell cycle arrest in human MDA-MB-231 cells assessed as accumulation at sub G0 phase at 20 uM measured after 24 hrs by PI staining based flow cytometry (reference value: 1.33 %); type: functional
MDA-MB-231 [10] = test: Induction of cell cycle arrest in human MDA-MB-231 cells assessed as accumulation at G2/M phase at 10 uM measured after 24 hrs by PI staining based flow cytometry (reference value: 4.31 %); type: functional
HEK293 = test: Cytotoxicity against human HEK293 cells assessed as cell growth inhibition measured after 48 hrs by MTT assay; type: cell-based; settings: HEK293, 48 h; how it was run: as §2
MDA-MB-231 [11] = test: Induction of cell cycle arrest in human MDA-MB-231 cells assessed as accumulation at G2/M phase at 5 uM measured after 24 hrs by PI staining based flow cytometry (reference value: 4.31 %); type: functional
MDA-MB-231 [12] = test: Induction of apoptosis in human MDA-MB-231 cells assessed as late apoptotic cells at 20 uM measured after 24 hrs by Annexin V-FITC/PI staining based flow cytometric analysis; type: functional
MDA-MB-231 [13] = test: Induction of cell cycle arrest in human MDA-MB-231 cells assessed as accumulation at G0/G1 phase at 10 uM measured after 24 hrs by PI staining based flow cytometry (reference value: 76.36 %); type: functional
MCF7 = test: Anticancer activity against human MCF-7 cells assessed as cell growth inhibition measured after 48 hrs by MTT assay; type: functional, cell-based; settings: MCF7, 48 h; how it was run: as §2
B16-F10 = test: Anticancer activity against mouse B16-F10 cells assessed as cell growth inhibition measured after 48 hrs by MTT assay; type: functional, cell-based; settings: B16-F10, 48 h; how it was run: as §2
MDA-MB-231 [14] = test: Induction of apoptosis in human MDA-MB-231 cells assessed as early apoptotic cells at 20 uM measured after 24 hrs by Annexin V-FITC/PI staining based flow cytometric analysis (reference value: 6.73 %); type: functional
MDA-MB-231 [15] = test: Induction of membrane disintegrity in human MDA-MB-231 cells assessed as increase in LDH release at 2.5 to 20 uM incubated for 48 hrs by LDH leakage assay; type: functional, cell-based; settings: dose 2.5-20 µM
How it was run: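 Extracellular LDH kit assay. Cells were seeded at 4 x 10^3/well and treated 48 h at various concentrations. 20 µL of culture supernatant was assayed with absorbance at 450 nm. Results are expressed as % LDH leakage relative to untreated control cells; triplicate, mean ± SD.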

MDA-MB-231 [16] = test: Induction of apoptosis in human MDA-MB-231 cells assessed as late apoptotic cells at 10 uM measured after 24 hrs by Annexin V-FITC/PI staining based flow cytometric analysis; type: functional
MDA-MB-231 [17] = test: Induction of cell cycle arrest in human MDA-MB-231 cells assessed as accumulation at G1/S phase at 20 uM measured after 24 hrs by PI staining based flow cytometry (reference value: 19.33 %); type: functional
MDA-MB-231 [18] = test: Induction of apoptosis in human MDA-MB-231 cells assessed as early apoptotic cells at 10 uM measured after 24 hrs by Annexin V-FITC/PI staining based flow cytometric analysis (reference value: 6.73 %); type: functional
MDA-MB-231 [19] = test: Induction of apoptosis in human MDA-MB-231 cells assessed as increase in caspase 2 activity at 5 to 20 uM pretreated for 48 hrs followed by VDVAD-pNA substrate addition for 2 hrs by colorimetric analysis; type: functional, cell-based; settings: dose 5-20 µM, time 50.0 hrs; how it was run: as §1
MDA-MB-231 [20] = test: Induction of apoptosis in human MDA-MB-231 cells assessed as increase in caspase 6 activity at 5 to 20 uM pretreated for 48 hrs followed by VEID-pNA substrate addition for 2 hrs by colorimetric analysis; type: functional, cell-based; settings: dose 5-20 µM, time 50.0 hrs; how it was run: as §1
MDA-MB-231 [21] = test: Induction of cell cycle arrest in human MDA-MB-231 cells assessed as accumulation at G0/G1 phase at 5 uM measured after 24 hrs by PI staining based flow cytometry (reference value: 76.36 %); type: functional
MDA-MB-231 [22] = test: Induction of cell cycle arrest in human MDA-MB-231 cells assessed as accumulation at sub G0 phase at 10 uM measured after 24 hrs by PI staining based flow cytometry (reference value: 1.33 %); type: functional
MDA-MB-231 [23] = test: Induction of cell cycle arrest in human MDA-MB-231 cells assessed as accumulation at sub G0 phase at 5 uM measured after 24 hrs by PI staining based flow cytometry (reference value: 1.33 %); type: functional
MDA-MB-231 [24] = test: Anticancer activity against human MDA-MB-231 cells assessed as cell growth inhibition measured after 48 hrs by MTT assay; type: functional, cell-based; settings: MDA-MB-231, 48 h; how it was run: as §2
MDA-MB-231 [25] = test: Induction of apoptosis in human MDA-MB-231 cells assessed as increase in caspase 8 activity at 5 to 20 uM pretreated for 48 hrs followed by IETD-pNA substrate addition for 2 hrs by colorimetric analysis; type: functional, cell-based; settings: dose 5-20 µM, time 50.0 hrs

SMILES: COC(=O)c1c(-c2cc(O)c3c(c2)C(=O)c2cccc(O)c2C3=O)nn(-c2ccc(C)cc2)c1C(=O)OC
- Activity (MDA-MB-231 [1]): 32.1%
- Activity (MDA-MB-231 [2]): Active
- Activity (MDA-MB-231 [3]): 69.82%
- Activity (MDA-MB-231 [4]): 36.97%
- Activity (MDA-MB-231 [5]): 12.33%
- IC50 (HepG2): 5.62 µM
- Activity (MDA-MB-231 [6]): Active
- Activity (MDA-MB-231 [7]): 38.3%
- Activity (MDA-MB-231 [8]): 19%
- Activity (MDA-MB-231 [9]): 25.8%
- Activity (MDA-MB-231 [10]): 4.54%
- IC50 (HEK293): 30.1 µM
- Activity (MDA-MB-231 [11]): 5.77%
- Activity (MDA-MB-231 [12]): 71.81%
- Activity (MDA-MB-231 [13]): 63.3%
- IC50 (MCF7): 990 nM
- IC50 (B16-F10): 9.57 µM
- Activity (MDA-MB-231 [14]): 12.47%
- Activity (MDA-MB-231 [15]): Active
- Activity (MDA-MB-231 [16]): 38.13%
- Activity (MDA-MB-231 [17]): 17.85%
- Activity (MDA-MB-231 [18]): 16.43%
- Activity (MDA-MB-231 [19]): Active
- Activity (MDA-MB-231 [20]): Active
- Activity (MDA-MB-231 [21]): 57.25%
- Activity (MDA-MB-231 [22]): 8.2%
- Activity (MDA-MB-231 [23]): 3.22%
- IC50 (MDA-MB-231 [24]): 1320 nM
- Activity (MDA-MB-231 [25]): Active

SMILES: COC(=O)c1c(-c2cc(O)c3c(c2)C(=O)c2cccc(O)c2C3=O)nn(-c2ccc(C(C)C)cc2)c1C(=O)OC
- Activity (MDA-MB-231 [1]): 34.14%
- Activity (MDA-MB-231 [2]): Active
- Activity (MDA-MB-231 [3]): 74.2%
- Activity (MDA-MB-231 [4]): 22.19%
- Activity (MDA-MB-231 [5]): 0%
- IC50 (HepG2): 3.99 µM
- Activity (MDA-MB-231 [6]): Active
- Activity (MDA-MB-231 [7]): 20.55%
- Activity (MDA-MB-231 [8]): 17.43%
- Activity (MDA-MB-231 [9]): 61.45%
- Activity (MDA-MB-231 [10]): 0.05%
- IC50 (HEK293): 21.2 µM
- Activity (MDA-MB-231 [11]): 0.62%
- Activity (MDA-MB-231 [12]): 50.45%
- Activity (MDA-MB-231 [13]): 65.81%
- IC50 (MCF7): 2680 nM
- IC50 (B16-F10): 6.06 µM
- Activity (MDA-MB-231 [14]): 35.34%
- Activity (MDA-MB-231 [15]): Active
- Activity (MDA-MB-231 [16]): 14.24%
- Activity (MDA-MB-231 [17]): 25.8%
- Activity (MDA-MB-231 [18]): 38.08%
- Activity (MDA-MB-231 [19]): Active
- Activity (MDA-MB-231 [20]): Active
- Activity (MDA-MB-231 [21]): 77.2%
- Activity (MDA-MB-231 [22]): 10.87%
- Activity (MDA-MB-231 [23]): 5.66%
- IC50 (MDA-MB-231 [24]): 1660 nM
- Activity (MDA-MB-231 [25]): Active
